According to article PMC2671235 (Biochemistry, 2009):
“Also recorded” adds a separate entry of the source. Like-named read-outs stand apart in the source and are kept apart here. Ends that are not written are not given here.

Tests used:
S100A10 [1] = target: T1, S100A10 (Homo sapiens, UniProt P60903); experiment: ITC of AnII binding to S100A10
Outline: (§1)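 Isothermal titration calorimetry in 20 mM Tris, 0.2 mM EDTA, 1 mM TCEP, pH 7.5. S100A10 was run with 5 mM calcium or without calcium; Ca2+-S100A11 was run with or without 100 mM NaCl. Protein and peptide were co-dialysed at 4°C. Screens injected 2 μL of about 0.75 mM peptide into about 20–25 μM protein at 10 and 25°C, continuing to saturation when heat appeared. Integrated heats were fit to two sequential sites per dimer, over five temperatures. ΔCp was taken from the slope of ΔHcal against temperature.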

S100A11 [2] = target: T2, S100A11 (Homo sapiens, UniProt P31949); experiment: ITC of AnII binding to Ca2+-S100A11
T2 sequence (P31949 1-105): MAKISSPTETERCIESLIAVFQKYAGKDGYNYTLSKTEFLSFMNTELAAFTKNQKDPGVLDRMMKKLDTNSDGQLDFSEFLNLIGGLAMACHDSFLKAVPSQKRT
Outline: as §1

[3] = Far-UV CD of free peptides; format: physicochemical; conditions: TFE up to 60%, with or without calcium
Outline: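 Peptides were run at […] in 20 mM Tris, 3 mM DTT, 0.2 mM EDTA, pH 7.5, without or with 5 mM calcium. TFE was added up to 60% final. Buffer-corrected ellipticity was converted to mean residue ellipticity. Fraction helicity was taken from [Θ]222 against temperature-dependent fully coiled and fully helical reference values.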

S100A11 [4] = target: T2, S100A11; experiment: Far-UV CD difference spectra, peptide with S100A11; format: binding; conditions: for fractional helicity upon binding: far-UV CD difference spectra, 10 μM protein, 50 μM peptide, 5 mM calcium; for coil-to-helix transition upon binding: far-UV CD, Ca2+-S100A11
Outline: (§2)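 Recombinant S100 protein expressed in E. coli BL21(DE3), purified by phenyl-Sepharose and Sephadex G-75; S100A10 eluted in 8 M urea and refolded by dialysis. Far-UV CD recorded 250–200 nm on 10 μM protein plus 50 μM peptide in binding buffer with 5 mM calcium. Difference spectrum: complex minus free peptide minus free protein, converted to mean residue ellipticity assuming saturated sites. Fraction helicity derived from [Θ]222 against temperature-dependent coil and helix reference values.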

S100A10 [5] = target: T1, S100A10; experiment: Far-UV CD difference spectra, AnII with S100A10; format: binding
Outline: as §2

[6] = Analytical equilibrium ultracentrifugation; format: physicochemical; conditions: 4°C, 35,000 rpm, 20 mM Tris, 1 mM TCEP, 0.2 mM EDTA, pH 7.5, absence or presence of 5 mM calcium; single species fit
Outline: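 Peptides were N-terminally acetylated; AnII carried an added C-terminal Tyr. Concentrations came from ε280 of 5,500 (AnI) and 1,490 (AnII) M−1 cm−1. Radial distributions were fitted to a single-species equilibrium equation using partial specific volumes of 0.748 (AnI) and 0.745 (AnII) cm3/g.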

[7] = system: sixteen members of S100 protein family; experiment: Screen of peptides against S100 family; format: binding, human; conditions: S100 proteins other than the partners found (S100A6, S100A10, S100A11)
S100A10 [8] = conditions: literature; ref [15]; cited from earlier work
S100A11 [9] = conditions: cited from earlier work
Ca2+-S100P = conditions: ref [25], cited from earlier work
calmodulin [10] = conditions: ref [27]; cited from earlier work
S100A11 [11] = target: T2, S100A11; experiment: Trp fluorescence titration of AnI with S100A11; format: binding
Outline: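 Intrinsic Trp emission of 2 μM peptide, excited at 295 nm and read at 305–400 nm. Protein was added stepwise in 1.2 μM increments to 10 μM, a final 5:1 protein:peptide ratio. Emission intensity and maximum were followed. Kd came from fitting the intensity change against protein concentration to a model with two identical sites per dimer.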

S100A6 [12] = target: T3, S100A6 (Homo sapiens, UniProt P06703); experiment: Trp fluorescence titration of AnI with S100A6; format: binding
[13] = system: S100 protein family members (S100A1-S100A13, S100B, S100P, S100Z); experiment: Trp fluorescence screen of AnI against other S100 proteins; format: binding, human; conditions: any S100 protein other than S100A11 and S100A6; protein:peptide ratio up to 5:1
Outline: (§3)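 This screen used a thermostated cell, 295 nm excitation, and emission scanned over 305–400 nm. Concentrated protein in assay buffer was added stepwise to 2 μM AnI, up to 10 μM protein (5:1). For Trp-containing S100A1, A3, A8, A9 and A13, AnI was instead added to 2 μM protein up to 5:1 peptide:protein, and protein-only spectra were subtracted.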

calmodulin [14] = experiment: Trp fluorescence screen of AnI against calmodulin; format: binding; conditions: protein:peptide ratio up to 5:1
Outline: as §3

S100A11 [15] = target: T2, S100A11; experiment: ITC of AnI binding to Ca2+-S100A11
Outline: (§4)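 VP-ITC in 20 mM Tris, 0.2 mM EDTA, 1 mM TCEP, pH 7.5 with 5 mM calcium. Protein and peptide were co-dialysed with three buffer changes at 4°C. Because of its limited solubility, the AnI peptide was placed in the cell and the S100 protein titrated from the syringe. Runs were done at five temperatures (15–35°C). Integrated injection heats were fitted to a two identical non-interacting sites per dimer model.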

S100A6 [16] = target: T3, S100A6; experiment: ITC of AnI binding to Ca2+-S100A6; conditions: different temperatures, relative to free energy of binding
Outline: as §4

S100A6 [17] = target: T3, S100A6; experiment: Far-UV CD difference spectra, AnI with S100A6; format: binding
S100A6-Y84S = experiment: Far-UV CD difference spectra, AnI with S100A6-Y84S; format: binding, human; conditions: 5 mM calcium
Outline: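 Spectra of 10 μM protein with 50 μM AnI in 5 mM calcium binding buffer were recorded at 250–200 nm. The difference spectrum was complex minus free peptide minus free protein, converted to mean residue ellipticity assuming saturated sites.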

[18] = system: S100A6 variants (Y73F, Y84S, Y73F/Y84S); experiment: Binding affinity of AnI for substituted S100A6 variants; design: species or system human; conditions: data not shown
[19] = Trp fluorescence emission of free AnI; format: physicochemical; conditions: free AnI in solution, excitation 295 nm, emission 305-400 nm, pH 7.5
[20] = ITC screen and calcium dependence
[21] = slope of ΔHcal vs temperature, ITC at 5 temperatures
[22] = literature, AnII labeled with Prodan in that study, ref [15]
[23] = 5 mM calcium, pH 7.5, excitation 295 nm

T1 sequence (P60903 whole entry): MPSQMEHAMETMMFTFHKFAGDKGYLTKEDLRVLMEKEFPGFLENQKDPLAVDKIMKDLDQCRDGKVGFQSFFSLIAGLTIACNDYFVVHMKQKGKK

Substance: Ac-STVHEILSKLSLEGY [AnII]
- effect of calcium on ITC binding (S100A10 [1]; 5 mM calcium compared with absence of calcium): very similar to the data obtained in the absence of calcium
- binding (S100A10 [1]; [20]): the binding is independent of calcium; also recorded: AnII has been found to bind S100A10
- enthalpy of binding (sign/size) (S100A10 [1]; ITC, total enthalpy from both binding sites, entire temperature range): large and negative; also recorded: exothermic
- ΔCp,exp (S100A10 [1]; [21]): −2.4±0.3 kJ/(mol·K)
- effect of ionic strength on thermodynamics of binding (S100A11 [2]; 100 mM NaCl): did not have any effect on the thermodynamics of binding
- enthalpy of binding (sign/size) (S100A11 [2]; ITC): endothermic but small relative to the Gibbs energy of binding
- binding (S100A11 [2]; [20]): this binding to S100A11 is also modulated by calcium; also recorded: AnII has been found to bind S100A10 and Ca^2+-S100A11
- ΔCp,exp (S100A11 [2]; [21]): −1.1±0.2 kJ/(mol·K)
- secondary structure in TFE [3]: far-UV CD spectra characteristic of helices
- fractional helicity upon binding (S100A11 [4]): 0.57
- coil-to-helix transition upon binding (S100A11 [4]): undergo a coil-to-helix transition upon binding
- helicity when bound (S100A10 [5]; compared to AnII bound to S100A11): AnII becomes more helical when bound to S100A10 compared to when it is bound to S100A11
- coil-to-helix transition upon binding (S100A10 [5]; far-UV CD, S100A10): undergo a coil-to-helix transition upon binding
- molecular mass in solution (oligomeric state) [6]: 1.9 ± 0.16 kDa
- binding to the other S100 proteins [7]: bind to only these S100 proteins and not the others
- binding (S100A10 [8]): S100A10 binds AnII but not AnI
- binding (S100A11 [9]; NMR spectroscopy, ref [16]): AnII can interact with Ca^2+-S100A11
- binding (S100A11 [9]; [22]): S100A11 binds AnI but not AnII

Substance: melittin: peptide with the ability to bind both S100P and calmodulin
- ΔCp (Ca2+-S100P; melittin binding to Ca2+-S100P): −2.5±0.5 kJ/(mol·K)
- binding (Ca2+-S100P): has the ability to bind both S100P
- binding (calmodulin [10]): has the ability to bind both S100P ([25]) and calmodulin

Substance: Ac-AMVSEFLKQAWFIE [AnI]
- Kd (S100A11 [11]): 5 ± 1 µM
- fluorescence emission maximum wavelength of AnI in presence of Ca2+-S100A11 (S100A11 [11]; [23]): 350 nm
- change in Trp emission spectra without calcium (S100A11 [11]; S100A11 in the absence of calcium): very little change in the emission spectra
- binding (S100A11 [11]; Trp fluorescence screen, Ca2+-S100A11): AnI has been found to bind Ca^2+-S100A6 and Ca^2+-S100A11
- fluorescence emission maximum wavelength of AnI upon addition of Ca2+-S100A6 (S100A6 [12]; [23]): 352 nm
- change in Trp fluorescence without calcium (S100A6 [12]; S100A6 in the absence of calcium): No changes in Trp-fluorescence
- binding (S100A6 [12]; Trp fluorescence screen, Ca2+-S100A6): AnI has been found to bind Ca^2+-S100A6
- change in Trp fluorescence (emission maximum or intensity) in screen [13]: did not show changes in Trp fluorescence
- change in Trp fluorescence / binding in screen (calmodulin [14]): did not show changes in Trp fluorescence; also recorded: Neither peptide was found to bind to calmodulin
- Kd (S100A11 [15]): 5 ± 2 µM
- temperature dependence of dissociation constant (S100A11 [15]; ITC, 15-35°C): does not depend significantly on temperature
- enthalpy of binding ΔHcal at 15°C (S100A11 [15]; ITC, 15°C, 5 mM calcium): -0.96 kcal/mol
- enthalpy of binding ΔHcal at 35°C (S100A11 [15]; ITC, 35°C, 5 mM calcium): -7.17 kcal/mol
- free energy of binding ΔG=−RTln(Kd) (S100A11 [15]; per binding site, from ITC Kd): ≈ 30 kJ/mol; also recorded: ≈ 26 kJ/mol
- ΔCp,exp (S100A11 [15]; slope of ΔHcal vs temperature, ITC 15-35°C, 5 mM calcium): −1.3±0.2 kJ/(mol·K)
- enthalpy of binding (sign/size) (S100A6 [16]): either negative or positive but small relative to the free energy of binding
- secondary structure in TFE [3]: far-UV CD spectra characteristic of helices
- fractional helicity upon binding (S100A11 [4]): 0.59
- coil-to-helix transition upon binding (S100A11 [4]): undergo a coil-to-helix transition upon binding
- far-UV CD difference spectrum (S100A6 [17]; AnI with Ca2+-S100A6 wild type, 10 μM protein, 50 μM AnI, 5 mM calcium): A noted lower elipticity
- coil-to-helix transition upon binding (S100A6 [17]; far-UV CD, Ca2+-S100A6): undergo a coil-to-helix transition upon binding
- far-UV CD difference spectrum (S100A6-Y84S): the difference spectrum for the Y84S variant has a similar spectrum to that of the wild type
- effect of S100A6 substitutions on binding affinity [18]: the substitutions do not have a significant effect on the binding affinity
- molecular mass in solution (oligomeric state) [6]: 1.9 ± 0.07 kDa
- fluorescence emission maximum wavelength of free AnI [19]: approximately 359 nm
- binding to the other S100 proteins [7]: bind to only these S100 proteins and not the others
- binding (S100A10 [8]): S100A10 binds AnII but not AnI
- binding (S100A11 [9]; [22]): S100A11 binds AnI but not AnII
